Calls of active or inactive are those of the source.
Columns and labels:
PBMC [1] = assay: Immunomodulatory activity in human PBMC assessed as induction of IL1-beta after 24 hrs; format: functional, cell-based
Outline: (§1)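 Human PBMCs plated at 5 × 10^6 cells/mL; compounds dissolved in PBS added at various concentrations, 37 °C for 24 h. Supernatant cytokines/chemokines quantified with human Luminex multiplex kit.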

PBMC [2] = assay: Immunomodulatory activity in human PBMC assessed as induction of MIP1beta after 24 hrs; format: functional, cell-based; outline: as §1
PBMC [3] = assay: Immunomodulatory activity in human PBMC assessed as induction of MCP1 after 24 hrs; format: functional, cell-based; outline: as §1
PBMC [4] = assay: Immunomodulatory activity in human PBMC assessed as induction of IP10 after 24 hrs; format: functional, cell-based; outline: as §1
PBMC [5] = assay: Immunomodulatory activity in human PBMC assessed as induction of IL10 after 24 hrs; format: functional, cell-based; outline: as §1
PBMC [6] = assay: Immunomodulatory activity in human PBMC assessed as induction of IL12 after 24 hrs; format: functional, cell-based; outline: as §1
Homo sapiens = organism: Homo sapiens; assay: Immunostimulatory activity in human pDC assessed as induction of IP10 at 100 ug/ml after 24 hrs; format: functional
Outline: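 Human pDCs plated at 1 × 10^6 cells/mL; compounds in PBS added, 37 °C for 24 h; supernatant cytokines/chemokines by human Luminex multiplex kit.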

PBMC [7] = assay: Immunomodulatory activity in human PBMC assessed as induction of MIP1alpha after 24 hrs; format: functional, cell-based; outline: as §1
PBMC [8] = assay: Immunomodulatory activity in human PBMC assessed as induction of IFNalpha after 24 hrs; format: functional, cell-based; outline: as §1
PBMC [9] = assay: Immunomodulatory activity in human PBMC assessed as induction of IL6 after 24 hrs; format: functional, cell-based; outline: as §1
PBMC [10] = assay: Immunomodulatory activity in human PBMC assessed as induction of TNFalpha after 24 hrs; format: functional, cell-based; outline: as §1

Measured: Activity

Nc1ccn([C@@H]2O[C@H](COP(=O)(S)O[C@H]3[C@@H](O)[C@H](n4cnc5c(N)ncnc54)O[C@@H]3CO)[C@@H](OP(=O)(S)OC[C@H]3O[C@@H](n4ccc(=O)[nH]c4=O)[C@H](O)[C@@H]3OP(=O)(S)OC[C@H]3O[C@@H](n4ccc5c(=O)[nH]c(N)nc54)[C@H](O)[C@@H]3OP(=O)(S)OC[C@H]3O[C@@H](n4ccc(N)nc4=O)[C@H](O)[C@@H]3OP(=O)(S)OC[C@H]3O[C@@H](n4ccc5c(=O)[nH]c(N)nc54)[C@H](O)[C@@H]3OP(=O)(S)OC[C@H]3O[C@@H](n4cnc5c(N)ncnc54)[C@H](O)[C@@H]3OP(=O)(S)OC[C@H]3O[C@@H](n4ccc5c(=O)[nH]c(N)nc54)[C@H](O)[C@@H]3OP(=O)(S)OC[C@H]3O[C@@H](n4ccc(N)nc4=O)[C@H](O)[C@@H]3OP(=O)(S)OC[C@H]3O[C@@H](n4ccc(=O)[nH]c4=O)[C@H](O)[C@@H]3OP(=O)(S)OC[C@H]3O[C@@H](n4ccc(=O)[nH]c4=O)[C@H](O)[C@@H]3OP(=O)(S)OCC(O)COP(=O)(S)O[C@H]3[C@@H](O)[C@H](n4ccc(=O)[nH]c4=O)O[C@@H]3COP(=O)(S)O[C@H]3[C@@H](O)[C@H](n4ccc(=O)[nH]c4=O)O[C@@H]3COP(=O)(S)O[C@H]3[C@@H](O)[C@H](n4ccc(N)nc4=O)O[C@@H]3COP(=O)(S)O[C@H]3[C@@H](O)[C@H](n4ccc5c(=O)[nH]c(N)nc54)O[C@@H]3COP(=O)(S)O[C@H]3[C@@H](O)[C@H](n4cnc5c(N)ncnc54)O[C@@H]3COP(=O)(S)O[C@H]3[C@@H](O)[C@H](n4ccc5c(=O)[nH]c(N)nc54)O[C@@H]3COP(=O)(S)O[C@H]3[C@@H](O)[C@H](n4ccc(N)nc4=O)O[C@@H]3COP(=O)(S)O[C@H]3[C@@H](O)[C@H](n4ccc5c(=O)[nH]c(N)nc54)O[C@@H]3COP(=O)(S)O[C@H]3[C@@H](O)[C@H](n4ccc(=O)[nH]c4=O)O[C@@H]3COP(=O)(S)O[C@H]3[C@@H](O)[C@H](n4ccc(N)nc4=O)O[C@@H]3COP(=O)(S)O[C@H]3[C@@H](O)[C@H](n4cnc5c(N)ncnc54)O[C@@H]3CO)[C@H]2O)c(=O)n1 (stereo partly drawn)
active: PBMC [1] Dose-dependent effect | PBMC [2] Dose-dependent effect | PBMC [3] Dose-dependent effect | PBMC [4] Dose-dependent effect | PBMC [5] Dose-dependent effect | PBMC [6] Dose-dependent effect | Homo sapiens | PBMC [7] Dose-dependent effect | PBMC [8] Dose-dependent effect | PBMC [9] Dose-dependent effect | PBMC [10] Dose-dependent effect

Nc1ccn([C@@H]2O[C@H](COP(=O)(S)O[C@H]3[C@@H](O)[C@H](n4cnc5c(N)ncnc54)O[C@@H]3COP(=O)(S)O[C@H]3[C@@H](O)[C@H](n4ccc5c(=O)[nH]c(N)nc54)O[C@@H]3COP(=O)(S)O[C@H]3[C@@H](O)[C@H](n4ccc(=O)[nH]c4=O)O[C@@H]3COP(=O)(S)O[C@H]3[C@@H](O)[C@H](n4ccc(=O)[nH]c4=O)O[C@@H]3COP(=O)(S)O[C@H]3[C@@H](O)[C@H](n4cnc5c(N)ncnc54)O[C@@H]3COP(=O)(S)O[C@H]3[C@@H](O)[C@H](n4cnc5c(N)ncnc54)O[C@@H]3CO)[C@@H](OP(=O)(S)OC[C@H]3O[C@@H](n4ccc5c(=O)[nH]c(N)nc54)[C@H](O)[C@@H]3OP(=O)(S)OC[C@H]3O[C@@H](n4ccc(N)nc4=O)[C@H](O)[C@@H]3OP(=O)(S)OC[C@H]3O[C@@H](n4ccc(=O)[nH]c4=O)[C@H](O)[C@@H]3OP(=O)(S)OC[C@H]3O[C@@H](n4ccc(=O)[nH]c4=O)[C@H](O)[C@@H]3OP(=O)(S)OCC(O)COP(=O)(S)O[C@H]3[C@@H](O)[C@H](n4ccc(=O)[nH]c4=O)O[C@@H]3COP(=O)(S)O[C@H]3[C@@H](O)[C@H](n4ccc(=O)[nH]c4=O)O[C@@H]3COP(=O)(S)O[C@H]3[C@@H](O)[C@H](n4ccc(N)nc4=O)O[C@@H]3COP(=O)(S)O[C@H]3[C@@H](O)[C@H](n4ccc5c(=O)[nH]c(N)nc54)O[C@@H]3COP(=O)(S)O[C@H]3[C@@H](O)[C@H](n4ccc(N)nc4=O)O[C@@H]3COP(=O)(S)O[C@H]3[C@@H](O)[C@H](n4cnc5c(N)ncnc54)O[C@@H]3COP(=O)(S)O[C@H]3[C@@H](O)[C@H](n4ccc5c(=O)[nH]c(N)nc54)O[C@@H]3COP(=O)(S)O[C@H]3[C@@H](O)[C@H](n4ccc(=O)[nH]c4=O)O[C@@H]3COP(=O)(S)O[C@H]3[C@@H](O)[C@H](n4ccc(=O)[nH]c4=O)O[C@@H]3COP(=O)(S)O[C@H]3[C@@H](O)[C@H](n4cnc5c(N)ncnc54)O[C@@H]3COP(=O)(S)O[C@H]3[C@@H](O)[C@H](n4cnc5c(N)ncnc54)O[C@@H]3CO)[C@H]2O)c(=O)n1 (stereo partly drawn)
active: PBMC [1] Dose-dependent effect | PBMC [2] Dose-dependent effect | PBMC [3] Dose-dependent effect | PBMC [4] Dose-dependent effect | PBMC [5] Dose-dependent effect | PBMC [6] Dose-dependent effect | Homo sapiens | PBMC [7] Dose-dependent effect | PBMC [8] Dose-dependent effect | PBMC [9] Dose-dependent effect | PBMC [10] Dose-dependent effect

Nc1ccn([C@@H]2O[C@H](COP(=O)(S)O[C@H]3[C@@H](O)[C@H](n4cnc5c(N)ncnc54)O[C@@H]3COP(=O)(S)O[C@H]3[C@@H](O)[C@H](n4ccc5c(=O)[nH]c(N)nc54)O[C@@H]3COP(=O)(S)O[C@H]3[C@@H](O)[C@H](n4ccc(=O)[nH]c4=O)O[C@@H]3COP(=O)(S)O[C@H]3[C@@H](O)[C@H](n4ccc5c(=O)[nH]c(N)nc54)O[C@@H]3COP(=O)(S)O[C@H]3[C@@H](O)[C@H](n4cnc5c(N)ncnc54)O[C@@H]3COP(=O)(S)O[C@H]3[C@@H](O)[C@H](n4cnc5c(N)ncnc54)O[C@@H]3CO)[C@@H](OP(=O)(S)OC[C@H]3O[C@@H](n4ccc5c(=O)[nH]c(N)nc54)[C@H](O)[C@@H]3OP(=O)(S)OC[C@H]3O[C@@H](n4ccc(N)nc4=O)[C@H](O)[C@@H]3OP(=O)(S)OC[C@H]3O[C@@H](n4ccc(=O)[nH]c4=O)[C@H](O)[C@@H]3OP(=O)(S)OC[C@H]3O[C@@H](n4ccc(=O)[nH]c4=O)[C@H](O)[C@@H]3OP(=O)(S)OCC(O)COP(=O)(S)O[C@H]3[C@@H](O)[C@H](n4ccc(=O)[nH]c4=O)O[C@@H]3COP(=O)(S)O[C@H]3[C@@H](O)[C@H](n4ccc(=O)[nH]c4=O)O[C@@H]3COP(=O)(S)O[C@H]3[C@@H](O)[C@H](n4ccc(N)nc4=O)O[C@@H]3COP(=O)(S)O[C@H]3[C@@H](O)[C@H](n4ccc5c(=O)[nH]c(N)nc54)O[C@@H]3COP(=O)(S)O[C@H]3[C@@H](O)[C@H](n4ccc(N)nc4=O)O[C@@H]3COP(=O)(S)O[C@H]3[C@@H](O)[C@H](n4cnc5c(N)ncnc54)O[C@@H]3COP(=O)(S)O[C@H]3[C@@H](O)[C@H](n4ccc5c(=O)[nH]c(N)nc54)O[C@@H]3COP(=O)(S)O[C@H]3[C@@H](O)[C@H](n4ccc(=O)[nH]c4=O)O[C@@H]3COP(=O)(S)O[C@H]3[C@@H](O)[C@H](n4ccc5c(=O)[nH]c(N)nc54)O[C@@H]3COP(=O)(S)O[C@H]3[C@@H](O)[C@H](n4cnc5c(N)ncnc54)O[C@@H]3COP(=O)(S)O[C@H]3[C@@H](O)[C@H](n4cnc5c(N)ncnc54)O[C@@H]3CO)[C@H]2O)c(=O)n1 (stereo partly drawn)
active: PBMC [1] Dose-dependent effect | PBMC [2] Dose-dependent effect | PBMC [3] Dose-dependent effect | PBMC [4] Dose-dependent effect | PBMC [5] Dose-dependent effect | PBMC [6] Dose-dependent effect | Homo sapiens | PBMC [7] Dose-dependent effect | PBMC [8] Dose-dependent effect | PBMC [9] Dose-dependent effect | PBMC [10] Dose-dependent effect

Reference: ChEMBL document CHEMBL1154352, “Toll-like receptor 7 selective synthetic oligoribonucleotide agonists: synthesis and structure-activity relationship studies” (J Med Chem, 2009)
